Key:
Lysyl oxidase homolog 2 [1] = biological target: T1, Lysyl oxidase homolog 2 (Homo sapiens, UniProt Q9Y4K0); test: Substrate activity at recombinant human C-terminal His-tagged […] (1-774 residues) expressed in mouse myeloma cells assessed as oxidative turnover at 30 uM measured after 30 mins by horseradish peroxidase-coupled amplex red reagent-based fluorescence assay relative to DMSO; assay type: ADME, cell-based; details: 0.5 h
T1 sequence (Q9Y4K0 whole entry): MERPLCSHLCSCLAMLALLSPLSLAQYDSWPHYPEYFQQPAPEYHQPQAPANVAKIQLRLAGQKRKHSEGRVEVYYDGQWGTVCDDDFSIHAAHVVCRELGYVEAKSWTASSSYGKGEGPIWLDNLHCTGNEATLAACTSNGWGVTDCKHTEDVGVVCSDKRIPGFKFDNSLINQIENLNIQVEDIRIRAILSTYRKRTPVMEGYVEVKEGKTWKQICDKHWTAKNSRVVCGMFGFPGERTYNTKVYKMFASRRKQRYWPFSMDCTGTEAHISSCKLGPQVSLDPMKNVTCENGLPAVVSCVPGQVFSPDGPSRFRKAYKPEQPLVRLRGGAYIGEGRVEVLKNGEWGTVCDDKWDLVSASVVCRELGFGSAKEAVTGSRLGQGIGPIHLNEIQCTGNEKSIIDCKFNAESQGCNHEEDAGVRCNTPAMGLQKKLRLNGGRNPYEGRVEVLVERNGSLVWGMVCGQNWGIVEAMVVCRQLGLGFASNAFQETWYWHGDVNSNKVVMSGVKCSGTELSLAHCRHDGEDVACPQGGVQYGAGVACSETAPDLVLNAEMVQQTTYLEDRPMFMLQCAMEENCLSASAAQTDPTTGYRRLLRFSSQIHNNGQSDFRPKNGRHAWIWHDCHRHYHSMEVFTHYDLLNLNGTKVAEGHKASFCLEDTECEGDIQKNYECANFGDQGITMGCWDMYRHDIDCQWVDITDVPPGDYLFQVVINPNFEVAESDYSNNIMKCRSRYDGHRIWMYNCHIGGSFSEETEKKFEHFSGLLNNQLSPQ
In short: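 LOXL2 incubated with compound, no substrate present. Hydrogen peroxide generation read by Amplex Red/HRP fluorescence (ex 565, em 590 nm). Oxidative turnover at 30 min expressed relative to DMSO.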

[2] = biological target: T2, Lysyl oxidase homolog 2 (Homo sapiens) (UniProt Q9Y4K0); test: Inhibition of recombinant human C-terminal His-tagged […] (1-774 residues) expressed in mouse myeloma cells assessed as recovery of enzyme activity at 10XIC50 preincubated with bound enzyme for 30 mins followed by drug wash-out and later incubated with putrescine substrate and measured after 30 mins by Amplex-Red oxidation assay; assay type: cell-based; design: scale not given: the % may be the effect or the level left
T2 sequence (whole entry): T1 sequence (Q9Y4K0 whole entry)

Protein-lysine 6-oxidase = biological target: T3, Protein-lysine 6-oxidase (Bos taurus, UniProt P33072); test: Inhibition of LOX in bovine aorta using putrescine as substrate preincubated with enzyme for 30 mins followed by substrate addition and measured every 2.5 mins for 30 mins by Amplex-Red oxidation assay; assay type: tissue-based; details: read-out: pIC50 (converted)
T3 sequence (P33072 whole entry): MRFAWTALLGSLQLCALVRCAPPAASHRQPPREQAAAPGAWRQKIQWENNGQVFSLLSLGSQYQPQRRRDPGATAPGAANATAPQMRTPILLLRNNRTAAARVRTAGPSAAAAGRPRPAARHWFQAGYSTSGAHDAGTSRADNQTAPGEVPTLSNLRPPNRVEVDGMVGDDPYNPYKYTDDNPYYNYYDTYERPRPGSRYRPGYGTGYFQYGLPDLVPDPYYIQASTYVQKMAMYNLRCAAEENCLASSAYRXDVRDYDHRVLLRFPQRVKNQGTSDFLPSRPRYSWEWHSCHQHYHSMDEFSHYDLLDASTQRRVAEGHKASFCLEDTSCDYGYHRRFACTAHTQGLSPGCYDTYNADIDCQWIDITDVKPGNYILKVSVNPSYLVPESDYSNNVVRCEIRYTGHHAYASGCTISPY
In short: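 LOX extracted from calf aorta after PBS washing with 4 M urea/50 mM borate pH 8.2, concentrated on 10 kDa filters into 1.2 M urea/borate with protease inhibitors. Preincubated 30 min at 37 °C with compound, then Amplex Red/HRP with 10 mM putrescine; fluorescence read every 2.5 min for 30 min.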

[3] = biological target: T4, Amine oxidase [copper-containing] 3 (Homo sapiens, UniProt Q16853); test: Substrate activity at recombinant human SSAO assessed as compound oxidation by measuring oxidative turnover at 30 uM measured for 40 mins by horseradish peroxidase-coupled amplex red reagent-based fluorometric assay relative to DMSO; assay type: ADME
T4 sequence (Q16853 whole entry): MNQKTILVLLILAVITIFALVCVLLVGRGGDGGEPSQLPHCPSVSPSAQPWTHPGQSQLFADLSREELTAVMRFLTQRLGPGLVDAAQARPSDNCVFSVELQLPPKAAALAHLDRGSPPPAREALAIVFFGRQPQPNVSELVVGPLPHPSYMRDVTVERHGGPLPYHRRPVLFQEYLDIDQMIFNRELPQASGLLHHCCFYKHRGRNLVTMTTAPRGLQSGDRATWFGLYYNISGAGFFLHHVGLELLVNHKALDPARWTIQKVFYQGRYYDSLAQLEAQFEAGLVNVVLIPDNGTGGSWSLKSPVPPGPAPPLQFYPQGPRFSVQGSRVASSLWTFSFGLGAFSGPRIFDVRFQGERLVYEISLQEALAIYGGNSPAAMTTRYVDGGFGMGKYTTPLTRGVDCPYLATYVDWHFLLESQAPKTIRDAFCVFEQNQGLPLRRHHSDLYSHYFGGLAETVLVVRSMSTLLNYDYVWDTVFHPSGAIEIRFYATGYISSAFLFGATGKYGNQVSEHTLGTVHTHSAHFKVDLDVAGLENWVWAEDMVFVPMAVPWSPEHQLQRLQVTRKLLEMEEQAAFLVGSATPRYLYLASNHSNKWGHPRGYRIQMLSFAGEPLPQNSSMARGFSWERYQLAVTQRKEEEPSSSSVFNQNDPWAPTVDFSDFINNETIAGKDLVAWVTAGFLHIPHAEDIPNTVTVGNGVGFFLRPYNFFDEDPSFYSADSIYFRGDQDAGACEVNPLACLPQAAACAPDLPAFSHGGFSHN
In short: (§1)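 Compound oxidation measured without substrate by peroxidase-coupled fluorometric read-out of resorufin formation over 40 min at 37 °C in HEPES buffer. Amplex Red 20 µM, HRP 4 U/ml, test compound at final 30 µM. Enzyme source was human recombinant SSAO or AOC4 from diluted dog serum. Benzylamine at 600 µM served as positive control. Signal is expressed relative to DMSO-only background, so a value near 1 means no turnover.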

Lysyl oxidase homolog 2 [4] = biological target: T1, Lysyl oxidase homolog 2; test: Inhibition of recombinant human C-terminal His-tagged […] (1-774 residues) expressed in mouse myeloma cells using putrescine as substrate preincubated with enzyme for 30 mins followed by substrate addition and measured every 2.5 mins for 30 mins by Amplex-Red oxidation assay; details: read-out: pIC50 (converted)
In short: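 LOXL2 enzyme preincubated with compound for 30 min at 37 °C, then Amplex Red (120 µM) / HRP (1.5 U/mL) mix containing 5 mM putrescine added. Buffer: 1.2 M urea, 50 mM sodium borate, pH 8.2. H2O2 fluorescence (ex 565/em 590) read every 2.5 min for 30 min at 37 °C; BAPN 100 µM as positive control; n≥2.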

[5] = Substrate activity at AOC4 in dog serum assessed as compound oxidation by measuring oxidative turnover at 30 uM measured for 40 mins by horseradish peroxidase-coupled amplex red reagent-based fluorometric assay relative to DMSO; assay type: ADME, cell-free, Canis lupus familiaris; in short: as §1
[6] = biological target: T5, Amine oxidase [flavin-containing] B (Homo sapiens, UniProt P27338); test: Inhibition of recombinant human MAOB expressed in baculovirus infected in BTI cells using benzylamine as substrate preincubated with enzyme for 30 mins followed by substrate addition and measured every 2.5 mins for 30 mins by Amplex-Red oxidation assay; details: human, 0.5 h
T5 sequence (P27338 whole entry): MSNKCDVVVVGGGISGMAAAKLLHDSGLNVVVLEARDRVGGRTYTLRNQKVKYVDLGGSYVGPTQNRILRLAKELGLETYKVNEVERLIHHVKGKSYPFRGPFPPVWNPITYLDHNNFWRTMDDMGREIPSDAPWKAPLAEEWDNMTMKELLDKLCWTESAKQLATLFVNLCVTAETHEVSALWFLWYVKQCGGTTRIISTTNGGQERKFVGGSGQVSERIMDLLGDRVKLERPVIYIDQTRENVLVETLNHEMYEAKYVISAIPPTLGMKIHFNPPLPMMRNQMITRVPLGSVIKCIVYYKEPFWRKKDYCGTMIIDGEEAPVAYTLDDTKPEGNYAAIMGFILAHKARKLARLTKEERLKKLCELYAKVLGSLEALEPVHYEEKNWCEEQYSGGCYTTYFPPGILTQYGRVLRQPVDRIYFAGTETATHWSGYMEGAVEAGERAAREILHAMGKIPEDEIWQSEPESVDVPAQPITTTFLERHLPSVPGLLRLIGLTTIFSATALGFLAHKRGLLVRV

[7] = biological target: T4, Amine oxidase [copper-containing] 3; test: Inhibition of recombinant human SSAO using benzylamine as substrate preincubated with enzyme for 30 mins followed by substrate addition and measured every 2.5 mins for 30 mins by Amplex-Red oxidation assay; details: read-out: pIC50 (converted)
[8] = Metabolic stability of the compound in dog plasma assessed as SSAO/plasma amine oxidase-mediated compound oxidation preincubated with SSAO/primary amine oxidase inhibitor, semicarbazide followed by incubation with compound and measured after 1 hr; assay type: ADME, Canis lupus familiaris
[9] = tested on: SSAO/plasma amine oxidase; test: Metabolic stability of the compound in dog plasma assessed as SSAO/plasma amine oxidase-mediated compound oxidation by measuring parent compound remaining after 1 hr; assay type: ADME, Canis lupus familiaris; details: read-out: Stability
In short: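 Compound incubated in dog plasma; percentage of parent compound remaining measured after 1 hour.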

fold change (FC) (Lysyl oxidase homolog 2 [1])	Activity [2]	IC50 (Protein-lysine 6-oxidase)	fold change (FC) [3]	IC50 (Lysyl oxidase homolog 2 [4])	fold change (FC) [5]	pIC50 [6]	IC50 [7]	Stability [8]	remaining at 1 h [9]	SMILES
6	75%	3160 nM	1	794 nM	1.3	–	–	–	–	Cc1c(-c2cccc(S(=O)(=O)N(C)C)c2)c2cc(C(=O)O)ccc2n1C/C=C/CN.Cl
–	–	794 nM	–	20 nM	–	Not Active	> 31.6 µM	Stable	0%	CN(C)S(=O)(=O)c1ccc(OCc2cn(C/C(F)=C/CN)nn2)c(Cl)c1.Cl

— ChEMBL document CHEMBL4321820, “Identification and Optimization of Mechanism-Based Fluoroallylamine Inhibitors of Lysyl Oxidase-like 2/3” (J Med Chem, 2019)
